According to ChEMBL document CHEMBL2311264, “Synthesis and anticancer activity of heteroaromatic linked 4β-amido podophyllotoxins as apoptotic inducing agents” (Bioorg Med Chem Lett, 2013):
Calls of active or inactive are those of the source. The rule behind the calls is not given here.

Tests used:
HeLa = assay: Cytotoxicity against human HeLa cells […] by MTT assay; assay type: functional, cell-based
ACHN = assay: Cytotoxicity against human ACHN cells […] by MTT assay; assay type: functional, cell-based
B16 = assay: Cytotoxicity against mouse B16 cells […] by MTT assay; assay type: functional, cell-based
HT-29 = assay: Cytotoxicity against human HT-29 cells after 72 hrs by MTT assay; assay type: functional, cell-based; conditions: HT-29, 72 h
A549 [1] = assay: Cytotoxicity against human A549 cells […] by MTT assay; assay type: functional, cell-based
A549 [2] = assay: Induction of apoptosis in human A549 cells assessed as increase in caspase3 activity at 3 uM after 48 hrs relative to control; assay type: functional
In short: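 A-549 cells were seeded at 2.5 × 10^6/well and treated 48 h alongside etoposide, then scraped and lysed on ice. Supernatant was mixed with 2X assay buffer and Ac-DEVD-AFC substrate for 1 h. Fluorescence (ex 400, em 505 nm) was read every 5 min, normalized to Bradford protein and expressed as fold over control. Two experiments, each in triplicate.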

A549 [3] = assay: Induction of apoptosis in human A549 cells assessed as increase in fluorescence at 3 uM after 24 hrs by Hoechst staining method relative to control; assay type: functional, cell-based
In short: (§1)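 Cells were seeded at 10,000 per coverslip and grown 24 h, then treated 24 h. Vehicle control was 0.001% DMSO; etoposide was the standard. Hoechst at […] with 4% paraformaldehyde was added for 30 min at 37 °C. Random fields were imaged by fluorescence microscopy and apoptotic cells scored manually by cytoplasmic condensation, apoptotic bodies, nuclear fragmentation and relative fluorescence.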

A549 [4] = assay: Induction of apoptosis in human A549 cells assessed as nuclear fragmentation at 3 uM after 24 hrs by Hoechst staining method; assay type: functional, cell-based; in short: as §1
A549 [5] = assay: Induction of apoptosis in human A549 cells assessed as apoptotic bodies at 3 uM after 24 hrs by Hoechst staining method; assay type: functional, cell-based; in short: as §1
A549 [6] = assay: Induction of apoptosis in human A549 cells assessed as cytoplasmic condensation at 3 uM after 24 hrs by Hoechst staining method; assay type: functional, cell-based; in short: as §1
A549 [7] = assay: Induction of apoptosis in human A549 cells assessed as DNA fragmentation at 3 uM after 48 hrs by agarose gel electrophoretic analysis; assay type: functional, cell-based
In short: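 Cells were seeded at 1 × 10^6/well and grown 48 h, then treated 48 h. Cells were pelleted and lysed. Lysate was given SDS and RNase-A at 56 °C for 2 h, then proteinase K at 37 °C for 2 h. DNA was precipitated with ammonium acetate and cold ethanol, washed with 80% ethanol and dissolved in TE. Laddering was read on 2% agarose gel in TE; 50 bp marker.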

A549 [8] = assay: Induction of cell cycle arrest in human A549 cells assessed as G2/M phase cells at 3 uM by FACS analysis (reference value: 9.89%); assay type: functional
A549 [9] = assay: Induction of cell cycle arrest in human A549 cells assessed as G2/M phase cells at 1 uM by FACS analysis (reference value: 9.89%); assay type: functional
A549 [10] = assay: Induction of cell cycle arrest in human A549 cells assessed as S phase cells at 3 uM by FACS analysis (reference value: 3.69%); assay type: functional
A549 [11] = assay: Induction of cell cycle arrest in human A549 cells assessed as S phase cells at 1 uM by FACS analysis (reference value: 3.69%); assay type: functional
A549 [12] = assay: Induction of cell cycle arrest in human A549 cells assessed as G1 phase cells at 3 uM by FACS analysis (reference value: 85.33%); assay type: functional
A549 [13] = assay: Induction of cell cycle arrest in human A549 cells assessed as G1 phase cells at 1 uM by FACS analysis (reference value: 85.33%); assay type: functional
A549 [14] = assay: Induction of cell cycle arrest in human A549 cells assessed as sub G1 phase cells at 3 uM by FACS analysis (reference value: 1.08%); assay type: functional
A549 [15] = assay: Induction of cell cycle arrest in human A549 cells assessed as sub G1 phase cells at 1 uM by FACS analysis (reference value: 1.08%); assay type: functional

COc1cc([C@@H]2c3cc4c(cc3[C@@H](NC(=O)c3cc(-c5ccc(F)cc5)on3)[C@H]3COC(=O)[C@H]23)OCO4)cc(OC)c1OC
IC50 (HeLa): 16.6 µM
IC50 (ACHN): 15.6 µM
IC50 (B16): 23.5 µM
IC50 (HT-29): 19.9 µM
IC50 (A549 [1]): 20.6 µM

COc1cc([C@@H]2c3cc4c(cc3[C@@H](NC(=O)c3cc(-c5ccc([N+](=O)[O-])cc5)n5nc(-c6ccccc6)cc5n3)[C@H]3COC(=O)[C@H]23)OCO4)cc(OC)c1OC
IC50 (HeLa): 12.1 µM
IC50 (ACHN): 17.7 µM
IC50 (B16): 18.4 µM
IC50 (HT-29): 10.9 µM
IC50 (A549 [1]): 10.6 µM

COc1cc([C@@H]2c3cc4c(cc3[C@@H](O[C@@H]3O[C@@H]5CO[C@@H](C)O[C@H]5[C@H](O)[C@H]3O)[C@H]3COC(=O)[C@H]23)OCO4)cc(OC)c1O [ETOPOSIDE]
fold change (FC) (A549 [2]): 6
Activity (A549 [3]): Active
Activity (A549 [4]): Active
Activity (A549 [5]): Active
Activity (A549 [6]): Active
Activity (A549 [7]): Active
Activity (A549 [8]): 57.86%
Activity (A549 [9]): 32.33%
Activity (A549 [10]): 2.42%
Activity (A549 [11]): 4.1%
Activity (A549 [12]): 31.49%
Activity (A549 [13]): 62.32%
Activity (A549 [14]): 8.3%
Activity (A549 [15]): 1.25%
IC50 (HeLa): 1.52 µM
IC50 (B16): 1.39 µM
IC50 (A549 [1]): 2.8 µM

COc1ccc(-c2cc(C(=O)N[C@@H]3c4cc5c(cc4[C@@H](c4cc(OC)c(OC)c(OC)c4)[C@H]4C(=O)OC[C@@H]43)OCO5)nc3cc(-c4ccccc4)nn23)cc1OC
IC50 (HeLa): 14.4 µM
IC50 (ACHN): 19.3 µM
IC50 (B16): 10.7 µM
IC50 (HT-29): 14.5 µM
IC50 (A549 [1]): 17.3 µM

COc1cc([C@@H]2c3cc4c(cc3[C@@H](NC(=O)c3cc(-c5ccc(C)cc5)[nH]n3)[C@H]3COC(=O)[C@H]23)OCO4)cc(OC)c1OC
IC50 (HeLa): 16.9 µM
IC50 (ACHN): 25.8 µM
IC50 (B16): 16.6 µM
IC50 (HT-29): 26.5 µM
IC50 (A549 [1]): 22.3 µM

COc1cc(-c2cc(C(=O)N[C@@H]3c4cc5c(cc4[C@@H](c4cc(OC)c(OC)c(OC)c4)[C@H]4C(=O)OC[C@@H]43)OCO5)no2)cc(OC)c1OC
IC50 (HeLa): 18.4 µM
IC50 (ACHN): 34.2 µM
IC50 (B16): 23.4 µM
IC50 (HT-29): 25.1 µM
IC50 (A549 [1]): 19.8 µM

COc1cc([C@@H]2c3cc4c(cc3[C@@H](NC(=O)c3cc(-c5ccc(C)cc5)on3)[C@H]3COC(=O)[C@H]23)OCO4)cc(OC)c1OC
IC50 (HeLa): 5.26 µM
IC50 (ACHN): 28.5 µM
IC50 (B16): 20.3 µM
IC50 (HT-29): 27.9 µM
IC50 (A549 [1]): 24.7 µM

COc1cc([C@@H]2c3cc4c(cc3[C@@H](NC(=O)c3cc(-c5ccc([N+](=O)[O-])cc5)[nH]n3)[C@H]3COC(=O)[C@H]23)OCO4)cc(OC)c1OC
IC50 (HeLa): 14.6 µM
IC50 (ACHN): 23.5 µM
IC50 (HT-29): 20.6 µM
IC50 (A549 [1]): 19.4 µM

COc1cc([C@@H]2c3cc4c(cc3[C@@H](NC(=O)c3cc(-c5ccc(F)cc5)[nH]n3)[C@H]3COC(=O)[C@H]23)OCO4)cc(OC)c1OC
IC50 (HeLa): 15.2 µM
IC50 (ACHN): 18.3 µM
IC50 (B16): 26.1 µM
IC50 (HT-29): 26.3 µM
IC50 (A549 [1]): 21.2 µM

COc1ccc(-c2cc(C(=O)N[C@@H]3c4cc5c(cc4[C@@H](c4cc(OC)c(OC)c(OC)c4)[C@H]4C(=O)OC[C@@H]43)OCO5)nc3cc(-c4ccccc4)nn23)cc1
IC50 (HeLa): 8.9 µM
IC50 (ACHN): 17.3 µM
IC50 (B16): 18.3 µM
IC50 (HT-29): 5.7 µM
IC50 (A549 [1]): 11.2 µM

COc1cc([C@@H]2c3cc4c(cc3[C@H](O)[C@H]3COC(=O)[C@H]23)OCO4)cc(OC)c1OC [PODOFILOX]
Activity (A549 [9]): 16.24%
Activity (A549 [11]): 3.67%
Activity (A549 [13]): 78.31%
Activity (A549 [15]): 1.83%
IC50 (HeLa): 2.8 µM
IC50 (ACHN): 2.3 µM
IC50 (B16): 2.5 µM
IC50 (HT-29): 1.02 µM
IC50 (A549 [1]): 3.6 µM
